Source: ChEMBL document CHEMBL3232854, “Agonists for the adenosine A1 receptor with tunable residence time. A Case for nonribose 4-amino-6-aryl-5-cyano-2-thiopyrimidines” (J Med Chem, 2014)
pEC50, pKi: −log10 of the molar value.

How the values were obtained:
Adenosine receptor A1 [1] = target: T1, Adenosine receptor A1 (Homo sapiens, UniProt P30542); experiment: Displacement of [3H]DPCPX from human adenosine A1 receptor expressed in CHO cell membranes after 1 hr by beta scintillation counting analysis
T1 sequence (P30542 whole entry): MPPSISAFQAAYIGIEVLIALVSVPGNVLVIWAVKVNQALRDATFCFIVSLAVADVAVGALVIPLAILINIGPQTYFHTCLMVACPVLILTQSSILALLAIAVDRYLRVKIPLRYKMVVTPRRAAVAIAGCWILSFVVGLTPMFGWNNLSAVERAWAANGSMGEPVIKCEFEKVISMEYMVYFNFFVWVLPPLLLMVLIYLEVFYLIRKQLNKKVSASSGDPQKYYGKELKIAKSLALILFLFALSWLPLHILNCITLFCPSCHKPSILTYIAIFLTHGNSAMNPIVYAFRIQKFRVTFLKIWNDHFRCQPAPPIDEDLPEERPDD
Method in brief: (§1)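 Membranes from CHO cells stably expressing human A1 receptor (5 μg protein) incubated with [3H]DPCPX in 25 mM Tris-HCl pH 7.4, 5 mM MgCl2, 0.1% CHAPS, 1 h at 25 °C; nonspecific binding with 100 μM CPA; GF/B filtration, three ice-cold washes, scintillation counting. Single 1 μM points from ≥2 experiments in duplicate; Ki by nonlinear regression (radioligand KD 1.6 nM), ≥3 experiments in duplicate.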

[2] = target: T2, Adenosine receptor A1 (Homo sapiens) (UniProt P30542); experiment: Ratio for displacement of [3H]DPCPX from human adenosine A1 receptor expressed in CHO cell membranes at 10 times Ki after 15 mins by dual-point competition association assay to ratio for displacement of [3H]DPCPX from human adenosine A1 receptor expressed in CHO cell membranes 10 times Ki after 120 mins by dual-point competition association assay
T2 sequence (whole entry): T1 sequence (P30542 whole entry)

[3] = target: T2, Adenosine receptor A1 (Homo sapiens); experiment: Displacement of [3H]DPCPX from human adenosine A1 receptor expressed in CHO cell membranes assessed as residence time on receptor at 10 times Ki after 90 mins by competition association assay
[4] = target: Adenosine receptor A2a (Homo sapiens) (UniProt P29274); experiment: Displacement of [3H]ZM241385 from human adenosine A2A receptor expressed in HEK293 cell membranes at 1 uM after 2 hrs by beta scintillation counting analysis relative to control
Method in brief: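 HEK 293 membranes stably expressing human A2A receptor (25 μg protein) incubated with [3H]ZM241385 in 50 mM Tris-HCl pH 7.4, 2 h at 25 °C; compounds at 1 μM; nonspecific binding with 100 μM CPA; GF/B filtration, ice-cold washes, scintillation counting; ≥2 experiments in duplicate.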

[5] = target: T3, Adenosine receptor A2b (Homo sapiens) (UniProt P29275); experiment: Displacement of [3H]PSB603 from human adenosine A2B receptor expressed in CHO cell membranes at 1 uM after 2 hrs by beta scintillation counting analysis relative to control
T3 sequence (whole entry): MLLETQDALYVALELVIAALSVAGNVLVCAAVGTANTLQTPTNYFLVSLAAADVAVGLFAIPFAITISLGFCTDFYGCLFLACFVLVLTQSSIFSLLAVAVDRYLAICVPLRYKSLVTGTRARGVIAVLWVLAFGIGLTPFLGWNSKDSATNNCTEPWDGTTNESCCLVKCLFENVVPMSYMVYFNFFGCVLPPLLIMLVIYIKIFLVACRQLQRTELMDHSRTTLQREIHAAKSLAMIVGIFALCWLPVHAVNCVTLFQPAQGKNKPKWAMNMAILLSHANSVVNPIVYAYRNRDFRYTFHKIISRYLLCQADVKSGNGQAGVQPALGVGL

[6] = target: T4, Adenosine receptor A3 (Homo sapiens) (UniProt P0DMS8); experiment: Displacement of [3H]PSB11 from human adenosine A3 receptor expressed in CHO cell membranes at 1 uM after 2 hrs by beta scintillation counting analysis relative to control
T4 sequence (whole entry): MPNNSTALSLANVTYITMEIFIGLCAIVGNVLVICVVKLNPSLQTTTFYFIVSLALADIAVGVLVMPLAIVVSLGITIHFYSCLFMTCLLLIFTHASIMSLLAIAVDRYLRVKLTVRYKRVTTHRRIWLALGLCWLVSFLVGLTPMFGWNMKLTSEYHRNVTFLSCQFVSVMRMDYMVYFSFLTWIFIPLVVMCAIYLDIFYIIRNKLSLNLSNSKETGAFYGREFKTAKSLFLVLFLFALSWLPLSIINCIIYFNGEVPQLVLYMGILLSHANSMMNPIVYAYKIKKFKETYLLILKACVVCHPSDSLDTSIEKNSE
Method in brief: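 CHO membranes stably expressing human A3 receptor (45 μg protein) incubated with [3H]PSB11 and 1 μM compound in 50 mM Tris-HCl pH 8.0, 10 mM MgCl2, 1 mM EDTA, 0.01% CHAPS, 2 h at 25 °C; nonspecific binding with 100 μM NECA; filtration, washes without CHAPS, scintillation counting; ≥2 experiments in duplicate.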

[7] = target: T2, Adenosine receptor A1 (Homo sapiens); experiment: Agonist activity human adenosine A1 receptor expressed in CHO cell membranes assessed as stimulation of [35S]GTPgammaS binding preincubated for 30 mins followed by radioligand addition measured after 90 mins by beta scintillation counting analysis relative to N6-cyclopentyladenosine; type: functional
Adenosine receptor A1 [8] = target: T1, Adenosine receptor A1; experiment: Agonist activity human adenosine A1 receptor expressed in CHO cell membranes assessed as stimulation of [35S]GTPgammaS binding preincubated for 30 mins followed by radioligand addition measured after 90 mins by beta scintillation counting analysis; type: functional
Adenosine receptor A1 [9] = target: T1, Adenosine receptor A1; experiment: Agonist activity at human adenosine A1 receptor expressed in HEK293 cells assessed as […] in intracellular cAMP level after 30 mins by EIA; type: functional, cell-based
[10] = target: T2, Adenosine receptor A1 (Homo sapiens); experiment: Displacement of [3H]DPCPX from human adenosine A1 receptor expressed in CHO cell membranes at 1 uM after 1 hr by beta scintillation counting analysis relative to control; method in brief: as §1
[11] = target: T2, Adenosine receptor A1 (Homo sapiens); experiment: Agonist activity human adenosine A1 receptor expressed in CHO cell membranes assessed as stimulation of [35S]GTPgammaS binding at 100 times Ki preincubated for 30 mins followed by radioligand addition measured after 90 mins by beta scintillation counting analysis relative to N6-cyclopentyladenosine; type: functional
Adenosine receptor A2b = target: T5, Adenosine receptor A2b (Homo sapiens, UniProt P29275); experiment: Displacement of [3H]PSB603 from human adenosine A2B receptor expressed in CHO cell membranes after 2 hrs by beta scintillation counting analysis
T5 sequence (P29275 whole entry): T3 sequence (whole entry)

Adenosine receptor A1 [12] = target: T1, Adenosine receptor A1; experiment: Agonist activity at adenosine A1 receptor (unknown origin) expressed in CHO cells assessed as […] in intracellular cAMP level by RIA; type: functional, cell-based

Sequence of Adenosine receptor A2a (Homo sapiens) (P29274 whole entry): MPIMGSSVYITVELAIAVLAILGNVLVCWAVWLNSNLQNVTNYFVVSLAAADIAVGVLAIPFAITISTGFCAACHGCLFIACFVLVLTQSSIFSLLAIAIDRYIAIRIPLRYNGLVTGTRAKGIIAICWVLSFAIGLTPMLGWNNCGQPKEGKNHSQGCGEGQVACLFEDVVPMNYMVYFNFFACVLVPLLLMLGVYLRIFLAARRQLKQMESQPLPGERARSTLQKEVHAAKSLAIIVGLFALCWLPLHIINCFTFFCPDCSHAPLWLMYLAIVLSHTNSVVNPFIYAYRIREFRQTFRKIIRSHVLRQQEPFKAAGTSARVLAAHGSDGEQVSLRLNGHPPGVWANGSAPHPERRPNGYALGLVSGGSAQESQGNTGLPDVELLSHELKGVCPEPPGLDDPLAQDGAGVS

Row | SMILES | pKi (Adenosine receptor A1 [1]) | Ratio [2] | TIME [3] [h] | other results
1 | N#Cc1c(N)nc(SCc2csc(-c3cccc(F)c3)n2)nc1-c1ccc2c(c1)OCO2 | 7.85 | 1.24 | 0.55 | 
2 | N#Cc1c(N)nc(SCc2csc(N3CCOCC3)n2)nc1-c1ccc2c(c1)OCO2 | 8.72 | 0.81 | 0.02 | inhibition [4]: 21%; inhibition [5]: 12%; inhibition [6]: 18%; Emax [7]: 65%; pEC50 (Adenosine receptor A1 [8]): 8.74
3 | N#Cc1c(N)nc(SCc2csc(-c3ccc(Cl)cc3)n2)nc1-c1ccc(OCCO)cc1 | 8.32 | 1.18 |  | inhibition [4]: 10%; inhibition [5]: 3.5%; inhibition [6]: 3%; Emax [7]: 99%; pEC50 (Adenosine receptor A1 [8]): 7.92
4 | N#Cc1c(N)nc(SCc2csc(-c3ccccc3)n2)nc1-c1ccc2c(c1)OCO2 | 8.62 | 1.1 |  | inhibition [4]: -2%; inhibition [5]: 20%; inhibition [6]: 24%; Emax [7]: 84%; pEC50 (Adenosine receptor A1 [8]): 8.34
5 | N#Cc1c(N)nc(SCc2csc(-c3ccc(I)cc3)n2)nc1-c1ccc2c(c1)OCO2 | 8.00 | 1.4 | 1.06 | inhibition [4]: 2.5%; inhibition [5]: 7.5%; inhibition [6]: 9%; Emax [7]: 82%; pEC50 (Adenosine receptor A1 [8]): 8.02
6 | N#Cc1c(N)nc(SCc2csc(-c3ccc(Cl)cc3)n2)nc1-c1ccccc1 | 8.05 | 1.24 | 0.538 | 
7 | N#Cc1c(N)nc(SCc2csc(-c3ccccc3Cl)n2)nc1-c1ccc2c(c1)OCO2 | 7.12 | 1.29 | 0.588 | 
8 | N#Cc1c(N)nc(SCc2c[nH]cn2)nc1-c1ccc2c(c1)OCO2 | 7.08 | 1.15 |  | 
9 | N#Cc1c(N)nc(SCc2csc(-c3ccc([N+](=O)[O-])cc3)n2)nc1-c1ccc2c(c1)OCO2 | 7.96 | 0.95 |  | 
10 | N#Cc1c(N)nc(SCc2csc(-c3ccc(C(F)(F)F)cc3)n2)nc1-c1ccc2c(c1)OCO2 | 7.74 | 1.2 |  | 
11 | N#Cc1c(N)nc(SCc2csc(-c3ccc(Cl)cc3)n2)nc1-c1ccc(OC(F)(F)F)cc1 | 6.73 |  |  | 
12 | CCN(CC)CCN1CCN(C(=O)CCc2cccc(CSc3nc(N)c(C#N)c(-c4ccc(NC(C)=O)cc4)n3)n2)CC1 |  |  |  | pEC50 (Adenosine receptor A1 [9]): 9.00
13 | N#Cc1c(N)nc(SCc2csc(-c3ccc(Cl)cc3)n2)nc1-c1ccc(O)cc1 | 7.82 | 0.99 |  | 
14 | N#Cc1c(N)nc(SCc2coc(-c3cccc(F)c3)n2)nc1-c1ccc2c(c1)OCO2 | 7.82 | 1.24 | 0.0508 | 
15 | N#Cc1c(N)nc(SCc2coc(-c3ccc(F)cc3)n2)nc1-c1ccc2c(c1)OCO2 | 7.70 | 1.01 |  | 
16 | N#Cc1c(N)nc(SCc2csc(-c3ccc(Br)cc3)n2)nc1-c1ccc2c(c1)OCO2 | 8.28 | 1.67 | 0.983 | inhibition [4]: 2.9%; inhibition [5]: 1.7%; inhibition [6]: -1.8%; Emax [7]: 60%; pEC50 (Adenosine receptor A1 [8]): 8.34
17 | CC(=O)Nc1ccc(-c2nc(SCc3csc(-c4ccc(Cl)cc4)n3)nc(N)c2C#N)cc1 | 7.85 | 0.97 |  | inhibition [4]: 44%; inhibition [5]: 2.5%; inhibition [6]: 5.5%; Emax [7]: 112%; pEC50 (Adenosine receptor A1 [8]): 8.41

Row | SMILES | pKi (Adenosine receptor A1 [1]) | Ratio [2] | TIME [3] [h] | other results
18 | Cc1ccc(-c2nc(CSc3nc(N)c(C#N)c(-c4ccc5c(c4)OCO5)n3)cs2)cc1 | 8.51 | 1.15 |  | 
19 | COc1ccc(-c2nc(CSc3nc(N)c(C#N)c(-c4ccc5c(c4)OCO5)n3)cs2)cc1 | 8.74 | 1 |  | inhibition [4]: 3.2%; inhibition [5]: 3.5%; inhibition [6]: 11%; Emax [7]: 104%; pEC50 (Adenosine receptor A1 [8]): 8.72
20 | N#Cc1c(N)nc(SCc2csc(-c3ccc4c(c3)OCO4)n2)nc1-c1ccc2c(c1)OCO2 | 8.60 | 0.93 |  | 
21 | Cc1ccc(-c2nc(SCc3csc(-c4ccc(Cl)cc4)n3)nc(N)c2C#N)cc1 |  |  |  | inhibition [10]: 44%
22 | N#Cc1c(N)nc(SCc2cscn2)nc1-c1ccc2c(c1)OCO2 | 8.01 | 0.93 |  | inhibition [4]: 31%; inhibition [6]: 35%; Emax [11]: 27%; pKi (Adenosine receptor A2b): 7.38
23 | CN(C)c1ccc(-c2nc(SCc3csc(-c4ccc(Cl)cc4)n3)nc(N)c2C#N)cc1 | 6.63 |  |  | 
24 | N#Cc1c(N)nc(SCc2csc(-c3ccc(F)cc3)n2)nc1-c1ccc2c(c1)OCO2 | 8.17 | 1.22 | 0.575 | 
25 | N#Cc1c(N)nc(SCc2coc(-c3ccc(Cl)cc3)n2)nc1-c1ccc2c(c1)OCO2 | 7.82 | 1.17 |  | 
26 | N#Cc1c(N)nc(SCc2csc(-c3ccc(Cl)cc3)n2)c(C#N)c1-c1ccc(OCCO)cc1 [CAPADENOSON] |  | 1.42 |  | pEC50 (Adenosine receptor A1 [12]): 10.00
27 | N#Cc1c(N)nc(SCc2csc(-c3ccc(Cl)cc3)n2)nc1-c1ccc2c(c1)OCO2 | 7.85 | 1.64 | 0.857 | inhibition [4]: 4.5%; inhibition [5]: 0%; inhibition [6]: 4.5%; Emax [7]: 71%; pEC50 (Adenosine receptor A1 [8]): 8.31
28 | N#Cc1c(N)nc(SCc2csc(-c3ccc(Cl)c(Cl)c3)n2)nc1-c1ccc2c(c1)OCO2 |  |  |  | inhibition [10]: 23%
29 | COc1ccc(-c2nc(SCc3csc(-c4ccc(Cl)cc4)n3)nc(N)c2C#N)cc1 |  |  |  | inhibition [10]: 73%
30 | N#Cc1c(N)nc(SCc2csc(-c3ccccc3F)n2)nc1-c1ccc2c(c1)OCO2 | 7.92 | 1.46 | 0.375 | 
31 | CCOc1ccc(-c2nc(SCc3csc(-c4ccc(Cl)cc4)n3)nc(N)c2C#N)cc1 |  |  |  | inhibition [10]: 49%
32 | N#Cc1c(N)nc(SCc2csc(C3CCCCC3)n2)nc1-c1ccc2c(c1)OCO2 | 8.20 | 1.17 |  | 
33 | N#Cc1c(N)nc(SCc2csc(-c3cccc(Cl)c3)n2)nc1-c1ccc2c(c1)OCO2 | 7.38 | 1.24 | 0.5 | 
